# Columns and labels:
# Assay type in all cases: functional
# Rattus norvegicus [1] = assay: Percent change in volume of foot edema of test compound to that of positive control was determined at a dose of 31.6 mg/kg in rat; -61/-63
# Rattus norvegicus [2] = assay: Percent change in volume of foot edema of test compound to that of positive control was determined at a dose of 10 mg/kg in rat; -9/-80
# Rattus norvegicus [3] = assay: Percent change in volume of foot edema of test compound to that of positive control was determined at a dose of 31.6 mg/kg in rat; -26/-81
# Rattus norvegicus [4] = assay: Percent change in volume of foot edema of test compound to that of positive control was determined at a dose of 31.6 mg/kg in rat; -54/-67
# Rattus norvegicus [5] = assay: Percent change in volume of foot edema of test compound to that of positive control was determined at a dose of 10 mg/kg in rat; -5/-59
# Rattus norvegicus [6] = assay: Percent change in volume of foot edema of test compound to that of positive control was determined at a dose of 31.6 mg/kg in rat; […]/-69
# Rattus norvegicus [7] = assay: Oral Antiallergic activity in the passive foot anaphylaxis (PFA) assay of various amines at the dose of 3.16 mg/kg; -33/-84
# Rattus norvegicus [8] = assay: Percent change in volume of foot edema of test compound to that of positive control was determined at a dose of 10 mg/kg in rat; […]
# Rattus norvegicus [9] = assay: Percent change in volume of foot edema of test compound to that of positive control was determined at a dose of 31.6 mg/kg in rat; -24/-58
# Rattus norvegicus [10] = assay: Percent change in volume of foot edema of test compound to that of positive control was determined at a dose of 10 mg/kg in rat; -55/-63
# Rattus norvegicus [11] = assay: Percent change in volume of foot edema of test compound to that of positive control was determined at a dose of 3.16 mg/kg in rat; -36/-80
# Rattus norvegicus [12] = assay: Percent change in volume of foot edema of test compound to that of positive control was determined at a dose of 31.6 mg/kg in rat; -78/-69
# Rattus norvegicus [13] = assay: Percent change in volume of foot edema of test compound to that of positive control was determined at a dose of 10 mg/kg in rat
# Rattus norvegicus [14] = assay: Percent change in volume of foot edema of test compound to that of positive control was determined at a dose of 31.6 mg/kg in rat
# Rattus norvegicus [15] = assay: Percent change in volume of foot edema of test compound to that of positive control was determined at a dose of 31.6 mg/kg in rat; -29/-47
# Rattus norvegicus [16] = assay: Percent change in volume of foot edema of test compound to that of positive control was determined at a dose of 10 mg/kg in rat; +22/-73
# Rattus norvegicus [17] = assay: Percent change in volume of foot edema of test compound to that of positive control was determined at a dose of 31.6 mg/kg in rat; -85/-78
# Rattus norvegicus [18] = assay: Percent change in volume of foot edema of test compound to that of positive control was determined at a dose of 31.6 mg/kg in rat; -48/-84
# Rattus norvegicus [19] = assay: Percent change in volume of foot edema of test compound to that of positive control was determined at a dose of 10 mg/kg in rat; +14/-44
# Rattus norvegicus [20] = assay: Percent change in volume of foot edema of test compound to that of positive control was determined at a dose of 31.6 mg/kg in rat; -59/-83
# Rattus norvegicus [21] = assay: Percent change in volume of foot edema of test compound to that of positive control was determined at a dose of 10 mg/kg in rat; -2/-65
# Rattus norvegicus [22] = assay: Percent change in volume of foot edema of test compound to that of positive control was determined at a dose of 10 mg/kg in rat; -67/-72
# Rattus norvegicus [23] = assay: Percent change in volume of foot edema of test compound to that of positive control was determined at a dose of 31.6 mg/kg in rat; -90/-79
# Rattus norvegicus [24] = assay: Percent change in volume of foot edema of test compound to that of positive control was determined at a dose of 3.16 mg/kg in rat; -52/-79
# Cavia porcellus = species: Cavia porcellus; assay: Dose that protects 50% of guinea pig from collapse was determined in guinea pig anaphylaxis assay; details: read-out: PD50
# Procedure, shortened: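 Guinea pigs dosed by gavage (10 mL/kg) with compound in 0.5% Tween 80/water; reference theophylline 100 mg/kg po. At 1–24 h, exposed in chamber to aerosolized 1% (w/v) egg albumin at 10 L air/min for up to 5 min; protected if no collapse within 5 min. PD50 by Litchfield and Wilcoxon.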
# Rattus norvegicus [25] = assay: Percent change in volume of foot edema of test compound to that of positive control was determined at a dose of 31.6 mg/kg in rat; -75/-83
# Rattus norvegicus [26] = assay: Oral Antiallergic activity in the passive foot anaphylaxis (PFA) assay of various amines at the dose of 3.16 mg/kg; -38/-78
# Rattus norvegicus [27] = assay: Percent change in volume of foot edema of test compound to that of positive control was determined at a dose of 10 mg/kg in rat; -61/-88
# Rattus norvegicus [28] = assay: Percent change in volume of foot edema of test compound to that of positive control was determined at a dose of 31.6 mg/kg in rat; 39/-78
smiles,measurement,setting,value
OC(CCN1CCN(c2ccc(Cl)c(Cl)c2)CC1)COc1ccccc1 (centres undefined),PFA,Rattus norvegicus [1],-61
same,PFA,Rattus norvegicus [2],-9
O=C(O)C(=O)O.OC(CCN1CCCCC1)COc1ccccc1 (centres undefined),PFA,Rattus norvegicus [3],-26
Cl.Cl.OC(CCN1CCN(c2ccc(Cl)cc2)CC1)COc1ccc(Cl)cc1 (centres undefined),PFA,Rattus norvegicus [4],-54
same,PFA,Rattus norvegicus [5],-5
Cc1cc(OCC(O)CCN2CCN(c3ccccc3)CC2)ccc1Cl (centres undefined),PFA,Rattus norvegicus [6],-71
same,PFA,Rattus norvegicus [7],-33
same,PFA,Rattus norvegicus [8],-45
CN1CCN(CCC(O)COc2ccccc2)CC1.O=C(O)/C=C\C(=O)O (centres undefined),PFA,Rattus norvegicus [9],-24
OC(CCN1CCN(c2ccc(F)cc2)CC1)COc1ccc(Cl)cc1 (centres undefined),PFA,Rattus norvegicus [10],-55
same,PFA,Rattus norvegicus [11],-36
same,PFA,Rattus norvegicus [12],-78
Cl.Cl.O=[N+]([O-])c1ccc(OCC(O)CCN2CCN(c3ccccc3)CC2)cc1 (centres undefined),PFA,Rattus norvegicus [13],-28
same,PFA,Rattus norvegicus [14],-92
OC(CCN1CCC(c2ccccc2)CC1)COc1ccccc1 (centres undefined),PFA,Rattus norvegicus [15],-29
OC(CCN1CCN(c2cccc(Cl)c2)CC1)COc1ccccc1 (centres undefined),PFA,Rattus norvegicus [16],22
same,PFA,Rattus norvegicus [17],-85
Cc1cc(C)cc(OCC(O)CCN2CCN(c3ccccc3)CC2)c1 (centres undefined),PFA,Rattus norvegicus [18],-48
same,PFA,Rattus norvegicus [19],14
OC(CCN1CCN(c2ccc(Br)cc2)CC1)COc1ccccc1 (centres undefined),PFA,Rattus norvegicus [20],-59
same,PFA,Rattus norvegicus [21],-2
Cl.Cl.OC(CCN1CCN(c2ccccn2)CC1)COc1ccc(F)cc1 (centres undefined),PFA,Rattus norvegicus [22],-67
same,PFA,Rattus norvegicus [23],-90
same,PFA,Rattus norvegicus [24],-52
same,ED50,Cavia porcellus,13.9 mg/kg
CC(=O)c1ccc(N2CCN(CCC(O)COc3ccc(Cl)cc3)CC2)cc1 (centres undefined),PFA,Rattus norvegicus [25],-75
same,PFA,Rattus norvegicus [26],-38
same,PFA,Rattus norvegicus [27],-61
OC(CCN1CCN(c2cccc(C(F)(F)F)c2)CC1)COc1ccccc1 (centres undefined),PFA,Rattus norvegicus [28],39

# Reference: ChEMBL document CHEMBL1124808, “The synthesis and antiallergy activity of 1-(aryloxy)-4-(4-arylpiperazinyl)-2-butanol derivatives” (1990)
